In article PMC5241585 (International Journal for Parasitology: Drugs and Drug …, 2016):
Read-outs that look alike come from different tables or passages of the source. Marks after values point to notes of the source that are not given here.

How the values were obtained:
P. falciparum 3D7 = P. falciparum 3D7 3H-hypoxanthine incorporation growth inhibition assay; type: cell-based; settings: Plasmodium falciparum, 3D7, 48 h, read-out: P. falciparum 3D7 IC50
P. knowlesi A1H.1 = P. knowlesi A1H.1 3H-hypoxanthine incorporation growth inhibition assay; type: cell-based; settings: Plasmodium knowlesi, 48 h, read-out: P. knowlesi A1H.1 IC50
P. berghei QIMR = assay: In vivo anti-Plasmodium efficacy in infected BALB/c mice; settings: for peripheral blood parasitemia compared to vehicle-only control mice: 25 mg/kg oral gavage twice daily for four days; for days after infection with significant reduction in parasitemia (P < 0.05): 25 mg/kg orally twice daily for four days
Outline: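 Female BALB/c mice, 6–8 weeks old, six per group, infected i.p. with […] P. berghei QIMR-infected erythrocytes from a passage mouse. Oral gavage of 25 mg/kg test compound in DMSO/PBS (100 μL) twice daily for four days, starting 2 h p.i. with 4 h between doses. Chloroquine 10 mg/kg oral twice daily for three days. Giemsa thin smears read daily from day 4 (>800 erythrocytes per mouse).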

[1] = tested on: human Neonatal Foreskin Fibroblast (NFF) cells; settings: read-out: NFF IC50; previously published; ref Engel et al., 2015; cited from earlier work
[2] = female BALB/c nude mice, oral 50 mg/kg; ref Yeo et al., 2007; cited from earlier work
[3] = cited from earlier work
Plasmodium parasites = assay: Ratios derived from Table 1 IC50 values; type: cell-based
[4] = tested on: free L. donovani promastigotes; assay: Resazurin reduction assay, L. donovani promastigotes; type: cell-based, Leishmania donovani; settings: for inhibition at 20 µM: Leishmania donovani, read-out: inhibition of free L. donovani promastigotes
S. mansoni adult worms = assay: Adult worm pair stability and egg laying in culture; type: cell-based, Schistosoma mansoni
Outline: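 S. mansoni adult worm pairs kept in culture with test compound at 10 μM. Pairing and egg laying expressed as mean % of DMSO control (set to 100%). Praziquantel (10 μM) served as control. Run in triplicate on two separate occasions.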

[5] = tested on: Human Embryonic Kidney (HEK 293) cells; settings: read-out: HEK 293 IC50; previously published; ref Engel et al., 2015; cited from earlier work
[6] = Oral pharmacokinetics in humans; type: in vivo
[7] = Oral pharmacokinetics in mice; settings: mice dosed orally with 50 mg/kg; ref Yeo et al., 2007
[8] = humans, 200–600 mg oral vorinostat, ref Kavanaugh et al., 2010
[9] = humans, 15–80 mg oral panobinostat, ref Prince et al., 2009

For `CCN(CC)CCCC(C)Nc1ccnc2cc(Cl)ccc12` (stereo not drawn) [Chloroquine], the IC50 (P. falciparum 3D7) was 0.01 µM, the IC50 (P. knowlesi A1H.1) was 0.01 µM and the peripheral blood parasitemia (P. berghei QIMR; 10 mg/kg orally twice daily beginning 2 h p.i., data not shown) was “did not develop detectable peripheral blood parasitemia”. The IC50 [1] was 48.9 µM.
For `O=C(CCCCCCC(=O)Nc1ccccc1)NO` [Vorinostat], the “peripheral blood parasitemia compared to vehicle-only control mice” value (P. berghei QIMR) is given as “significant reduction”, the “days after infection with significant reduction in parasitemia (P < 0.05)” value (P. berghei QIMR) is given as 4 to 7 days and the “AUC0−∞” value [2] is given as 619 ng⋅h/mL. The “AUC0−∞” value [3, 8] was 1698 ng⋅h/mL and the Cmax [3, 8] was 658 ng/mL.
With `C/C=C1\NC(=O)[C@H]2CSSCC/C=C/[C@H](CC(=O)N[C@H](C(C)C)C(=O)N2)OC(=O)[C@H](C(C)C)NC1=O` [Romidepsin] the IC50 (P. falciparum 3D7) was 0.14 µM, the IC50 (P. knowlesi A1H.1) was 0.21 µM and the “selectivity for the parasite over NFF or HEK 293 cells” value (Plasmodium parasites; P. knowlesi vs human cells, in abstract) was “not selective”. For the same compound, the “inhibition of free L. donovani promastigotes” value ([4]; 20 μM) was “no growth inhibition”, the “inhibition of adult worm pairing” value (S. mansoni adult worms; 10 μM) was “completely inhibited” and the “inhibition of egg production” value (S. mansoni adult worms; 10 μM) was “completely inhibited”. For the same compound, the IC50 [1] was 0.001 µM and the IC50 [5] was less than 0.005 µM.
For `Cc1[nH]c2ccccc2c1CCNCc1ccc(/C=C/C(=O)NO)cc1` [Panobinostat], the IC50 (P. falciparum 3D7) was 0.004 µM, the IC50 (P. knowlesi A1H.1) was 0.009 µM and the “greater inhibitory potency against Plasmodium parasites in vitro than vorinostat” value (Plasmodium parasites; from Table 1 IC50 values) was 40–60 fold. It also gave an inhibition at 20 µM [4] of 20 to 35%, an inhibition at 10 µM (S. mansoni adult worms; Schistosoma mansoni, read-out: inhibition of adult worm pairing) of 30 to 40% and an inhibition at 10 µM (S. mansoni adult worms; Schistosoma mansoni, read-out: inhibition of egg production) of roughly 50%. For the same compound, the “peripheral blood parasitemia compared to vehicle-only control mice” value (P. berghei QIMR) was “significant reduction”, the “reduction in mean peripheral parasitemia compared to vehicle-only control” value (P. berghei QIMR; 25 mg/kg oral gavage twice daily, days 4-10) was 2–3 fold and the “survival compared to vehicle control group” value (P. berghei QIMR; 25 mg/kg oral gavage twice daily, p = 0.0013) was “significantly improved”. The “days after infection with significant reduction in parasitemia (P < 0.05)” value (P. berghei QIMR) was 4 to 10 days, the “half-life in humans compared to mice” value ([6]; from Table 2 values) was 6–10 fold and the “oral bioavailability (F%) in humans compared to mice” value ([6]; from Table 2 values) was “approximately five”. For the same compound, the Cmax ([6]; human, in vivo, po, 20 mg) was roughly 70 nM, the IC50 [1] was 0.07 µM and the IC50 [5] was 0.18 µM. The “adverse effects in humans” value ([3]; 20 mg oral dose, ref FARYDAK product sheet (Novartis)) was “adverse effects are commonly reported”, the “AUC0−∞” value [3, 9] was 183–373 ng⋅h/mL and the Cmax [3, 9] was 23 to 71 ng/mL. For the same compound, the t1/2 [3, 9] was 16–30 ^d h, the “mean Cmax” value ([3]; humans, single oral dose 20 mg, ref European Medicines Agency, 2015) was 24.3 (±12) ng/mL and the “half-life longer than vorinostat” value [7] was greater than 2 fold.
For `O=C(/C=C/c1cccc(S(=O)(=O)Nc2ccccc2)c1)NO` [Belinostat], the IC50 (P. falciparum 3D7) was 0.17 µM, the IC50 (P. knowlesi A1H.1) was 0.19 µM and the inhibition at 20 µM [4] was 20 to 35%. The IC50 [1] was 2.37 µM and the IC50 [5] was 1.42 µM.
For `O=C(C1CCCCC1)N1CC(=O)N2CCc3ccccc3C2C1` (stereo not drawn) [praziquantel], the “effect on adult worms” value (S. mansoni adult worms; 10 μM) was “induced the death of adult worms” and the viability at 10 µM (S. mansoni adult worms; Schistosoma mansoni, read-out: adult worm viability) was 10%.
